In paper PMC4631057 (ACS chemical biology, 2015):

Columns and labels:
[1] = tested on: protein levels of Bcl-2, Msi1, and XIAP; assay: Western blot of HuR target protein levels in HCT-116; assay type: cell-based, human; settings: indicated doses, 48 h
In short: (§1)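 HCT-116 cells were grown in DMEM with 10% FBS and 1% antibiotics at 37 °C in humidified 5% CO2. They were treated with test compound or DMSO at the indicated doses for 48 h. Protein levels were then measured by Western blot, with α-tubulin as loading control.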

Wnt signaling pathway = assay: Wnt responsive 7xTcf promoter/luciferase reporter assay in HCT-116; assay type: cell-based, human; settings: 20 μM, 24 h, 20 mM LiCl stimulation, compared to DMSO control
In short: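 HCT-116 cells were infected with the 7TFP lentiviral vector to stably express the 7xTcf promoter/luciferase construct. Cells were plated and allowed to attach overnight. They were then stimulated with 20 mM LiCl and treated with 20 μM test compound or DMSO for 24 h. Cells were lysed in reporter lysis buffer and luciferase was assayed. Activity was normalized to total protein. Values are mean ± SD of three independent experiments, compared with DMSO by one-way ANOVA.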

HuR-bound XIAP mRNA = HuR-bound XIAP mRNA (Homo sapiens, UniProt Q15717); assay: RNP IP, HuR-bound XIAP mRNA in HCT-116 cell lysate; assay type: cell-based; settings: at indicated doses, compared to DMSO
Sequence of HuR-bound XIAP mRNA (Q15717 2-326 limits assumed): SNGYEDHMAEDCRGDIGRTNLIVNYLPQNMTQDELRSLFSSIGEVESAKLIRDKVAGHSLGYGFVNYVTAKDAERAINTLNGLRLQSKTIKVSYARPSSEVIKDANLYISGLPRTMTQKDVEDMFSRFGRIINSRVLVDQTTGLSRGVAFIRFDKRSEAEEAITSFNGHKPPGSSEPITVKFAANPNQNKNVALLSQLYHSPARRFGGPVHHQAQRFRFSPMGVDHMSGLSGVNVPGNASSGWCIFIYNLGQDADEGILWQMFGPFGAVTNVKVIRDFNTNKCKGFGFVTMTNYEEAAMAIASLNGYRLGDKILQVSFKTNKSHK
In short: (§2)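 HCT-116 lysate, prepared with a protein G immunoprecipitation kit, incubated 30 min with test compound or DMSO. HuR antibody, or mouse IgG as negative control, was then added for 60 min. Complexes were collected on protein G agarose, RNA isolated, and bound transcripts quantified by qRT-PCR. Mean ± SD of two independent experiments.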

[2] = tested on: Bcl-2, Msi1, and XIAP mRNAs; assay: mRNA stability after actinomycin D in HCT-116; assay type: cell-based, human; settings: 20 μM, 5 μg/mL actinomycin D, compared to DMSO control
In short: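 HCT-116 cells, cultured in DMEM with 10% FBS at 37 °C and 5% CO2, were exposed to 5 μg/mL actinomycin D together with 20 μM test compound or DMSO. Half-lives of Bcl-2, Msi1 and XIAP mRNAs were determined. Data are representative of two independent experiments.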

HuR bound Msi1 mRNA = HuR bound Msi1 mRNA (Homo sapiens, UniProt Q15717); assay: RNP IP, HuR-bound Msi1 mRNA in HCT-116 cell lysate; assay type: cell-based; settings: 50 μM, compared to DMSO control
Sequence of HuR bound Msi1 mRNA (Q15717 2-326 limits assumed): as above
In short: as §2

[3] = tested on: cleaved PARP, cleaved caspase-3, LC3 conversion; assay: Western blot of apoptosis and autophagy markers in HCT-116; assay type: cell-based, human; settings: 75 μM, 48 h
In short: as §1

ARE^Msi1–FITC = assay: FP titration of Bcl-xL with Msi1-FITC; assay type: binding; settings: highest concentration tested 1000 nM; 2 nM Msi1-FITC
HuR full-length [4] = target: T1, HuR full-length (human, UniProt Q15717 1-326); assay: fluorescence polarization
T1 sequence (Q15717 whole entry): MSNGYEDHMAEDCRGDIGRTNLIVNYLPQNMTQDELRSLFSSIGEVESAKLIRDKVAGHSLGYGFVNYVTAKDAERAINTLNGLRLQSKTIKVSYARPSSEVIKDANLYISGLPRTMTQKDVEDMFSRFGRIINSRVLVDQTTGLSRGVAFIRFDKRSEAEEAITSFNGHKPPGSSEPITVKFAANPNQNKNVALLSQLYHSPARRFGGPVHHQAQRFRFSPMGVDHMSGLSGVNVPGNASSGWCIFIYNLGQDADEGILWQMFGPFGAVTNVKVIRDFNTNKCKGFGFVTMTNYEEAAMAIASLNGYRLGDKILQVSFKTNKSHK

HuR full-length [5] = target: T1, HuR full-length; assay: fluorescence polarization; remark: listed apart in the source
HuR full-length [6] = target: T1, HuR full-length; assay: fluorescence polarization; remark: listed apart in the source
HuR RRM1/2 = HuR RRM1/2 (UniProt Q15717 20-186); assay: AlphaLISA
Sequence of HuR RRM1/2 (Q15717 20-186): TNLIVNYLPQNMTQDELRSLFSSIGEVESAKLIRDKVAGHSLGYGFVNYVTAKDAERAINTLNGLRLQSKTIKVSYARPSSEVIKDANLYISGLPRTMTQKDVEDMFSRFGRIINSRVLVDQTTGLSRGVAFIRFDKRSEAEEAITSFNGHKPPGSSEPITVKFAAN

HuR full-length [7] = target: T1, HuR full-length; assay: competition

For `CCN(CC)C(=O)CC(c1cc(OC)c(OC)c(OC)c1)c1c(OC)cc(OC)c2c(-c3ccccc3)cc(=O)oc12` (stereo not drawn) [CMLD-1], the “effect on protein levels of Bcl-2, Msi1, and XIAP” value [1] was “decreased”, the “effect on Wnt signaling (luciferase reporter)” value (Wnt signaling pathway) was “significantly impacted” and the “effect on HuR-bound XIAP mRNA (RNP IP)” value (HuR-bound XIAP mRNA) was “potently inhibited”. For the same molecule, the “effect on half-lives of Bcl-2, Msi1 and XIAP mRNAs” value [2] was “shortened the half-lives”, the “effect on HuR bound Msi1 mRNA (RNP IP)” value (HuR bound Msi1 mRNA) was “significantly blocked” and the “LC3-I conversion to LC3-II” value [3] was “detected”. The PARP cleavage [3] was “obvious PARP cleavage” and the caspase-3 cleavage [3] was “subtle caspase-3 cleavage”.

“Bcl-xL: non-RNA binding protein used as specificity control” was tested, and the “binding to ARE^Msi1–FITC (in words)” value (ARE^Msi1–FITC) was “no binding”.

B1: XIAP-FITC (AREXIAP) (ssRNA)
RNA: UAGUUAUUUUUAUGUC
B1: binds (HuR full-length [4]).

B2: APC-FITC (ssRNA)
RNA: UAUUUGAUAGUACACU
With B2 the binding signal (HuR full-length [5]) was 20 fold lower affinity than Msi1.

B3: Bcl-2-FITC (AREBcl-2) (ssRNA)
RNA: AAAAGAUUUAUUUAUU
B3: binds (HuR full-length [4]).

B4: Msi1-FITC (AREMsi1) (ssRNA)
RNA: GCUUUUAUUUAUUUUG
Work on B4 yielded a Kd (HuR full-length [6]) of about 3 nM.

B5: Msi1 RNA biotinylated (ssRNA)
RNA: GCUUUUAUUUAUUUUG
Molecule B5 has a Kd (HuR RRM1/2) of 75 nM.

B6: Msi1 RNA unlabeled (ssRNA)
RNA: GCUUUUAUUUAUUUUG
B6 showed an IC50 (HuR full-length [7]) of 17.9 nM.
